Measured values taken from ChEMBL document CHEMBL4020838, “The Discovery of ( S)-1-(6-(3-((4-(1-(Cyclopropanecarbonyl)piperidin-4-yl)-2-methylphenyl)amino)-2,3-dihydro-1 H-inden-4-yl)pyridin-2-yl)-5-methyl-1 H-pyrazole-4-carboxylic Acid, a Soluble Guanylate Cyclase Activator Specifically Designed for Topical Ocular Delivery as a Therapy for Glaucoma” (J Med Chem, 2018).
Calls of active or inactive are those of the source. The rule behind the calls is not given here.

Tests used:
Homo sapiens [1] = species on record: Homo sapiens; assay: Activation of HUVEC-derived soluble guanylate cyclase expressed in CHOK1 cells assessed as increase in cGMP production after 1 hr by HTRF assay relative to 1-{6-[5-chloro-2-({4-[trans-4-(trifluoromethyl)cyclohexyl]-benzyl}oxy)phenyl)pyridin-2-yl)-5-(trifluoromethyl)-1H-pyrazole-4-carboxylic acid; format: cell-based
Method in brief: (§1)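 High-throughput assay in Chinese hamster ovary cells expressing sGC. cGMP was measured across a dose range. EC50 and Emax (maximal cGMP produced) were taken from the dose-response curve.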

Homo sapiens [2] = species on record: Homo sapiens; assay: Activation of soluble guanylate cyclase in human GTM3 cells assessed as increase in cGMP production after 30 mins by fluorescence assay relative to 1-{6-[5-chloro-2-({4-[trans-4-(trifluoromethyl)cyclohexyl]-benzyl}oxy)phenyl)pyridin-2-yl)-5-(trifluoromethyl)-1H-pyrazole-4-carboxylic acid; format: cell-based
Method in brief: (§2)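 Immortalized glaucomatous trabecular meshwork (GTM-3) cells expressing endogenous levels of sGC were used. cGMP was read across a dose range. EC50 and Emax were derived from the dose-response curve.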

[3] = Activation of HUVEC-derived soluble guanylate cyclase expressed in CHOK1 cells assessed as increase in cGMP production after 1 hr by HTRF assay; format: cell-based; method in brief: as §1
[4] = Activation of soluble guanylate cyclase in human GTM3 cells assessed as increase in cGMP production after 30 mins by fluorescence assay; format: cell-based; method in brief: as §2
Oryctolagus cuniculus [5] = assay: Toxicity in New Zealand albino rabbit eye up to 300 ug administered as single topical dose measured up to 24 hrs post dose; settings: in vivo, topical_or_ocular
Cynomolgus monkey [6] = assay: Toxicity in laser-induced ocular hypertensive cynomolgus monkey eye at 30 ug administered as single topical dose; design: species or system Macaca fascicularis; settings: in vivo, topical_or_ocular
[7] = Dissociation constant, pKa of the compound; format: physicochemical
Oryctolagus cuniculus [8] = assay: Toxicity in New Zealand albino rabbit assessed as conjunctival hyperemia at 30 ug administered as single topical dose measured up to 24 hrs post dose; settings: in vivo, topical_or_ocular
Oryctolagus cuniculus [9] = assay: Toxicity in New Zealand albino rabbit assessed as excessive blinking at 30 ug administered as single topical dose measured up to 24 hrs post dose; settings: in vivo, topical_or_ocular
Oryctolagus cuniculus [10] = assay: Toxicity in New Zealand albino rabbit assessed as ocular discharge at 300 ug administered as single topical dose measured up to 24 hrs post dose; settings: in vivo, topical_or_ocular
Cynomolgus monkey [11] = assay: Reduction of intraocular pressure in laser-induced ocular hypertensive cynomolgus monkey at 100 ug administered as single topical dose measured at 24 hrs post dose relative to control; format: functional, Macaca fascicularis; design: scale not given: the % may be the effect or the level left
Method in brief: (§3)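 Cynomolgus monkeys with laser-induced elevated IOP received one 30 μL topical ocular drop containing 100 μg of compound, formulated as a suspension. Percent IOP reduction was recorded at 6 h and at 24 h after dosing.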

Oryctolagus cuniculus [12] = assay: Toxicity in New Zealand albino rabbit assessed as conjunctival hyperemia at 300 ug administered as single topical dose measured up to 24 hrs post dose; settings: in vivo, topical_or_ocular
Cynomolgus monkey [13] = assay: Toxicity in laser-induced ocular hypertensive cynomolgus monkey assessed as conjunctival hyperemia at 300 ug administered as single topical dose; design: species or system Macaca fascicularis; settings: in vivo, topical_or_ocular
Method in brief: (§4)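 Cynomolgus monkeys with laser-induced elevated IOP received a single topical ocular dose of 300 μg in a 30 μL drop. IOP and ocular signs were observed after dosing.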

Cynomolgus monkey [14] = assay: Toxicity in laser-induced ocular hypertensive cynomolgus monkey assessed as ocular discharge at 300 ug administered as single topical dose; design: species or system Macaca fascicularis; settings: in vivo, topical_or_ocular; method in brief: as §4
Cynomolgus monkey [15] = assay: Reduction of intraocular pressure in laser-induced ocular hypertensive cynomolgus monkey at 100 ug administered as single topical dose measured at 6 hr post dose relative to control; format: functional, Macaca fascicularis; design: scale not given: the % may be the effect or the level left; method in brief: as §3
Cynomolgus monkey [16] = assay: Reduction of intraocular pressure in laser-induced ocular hypertensive cynomolgus monkey at 30 ug administered as single topical dose measured after 6 to 24 hrs; format: functional; settings: Macaca fascicularis
Cynomolgus monkey [17] = assay: Toxicity in laser-induced ocular hypertensive cynomolgus monkey assessed as ocular irritation at 300 ug administered as single topical dose; design: species or system Macaca fascicularis; settings: in vivo, topical_or_ocular; method in brief: as §4
Cynomolgus monkey [18] = assay: Reduction of intraocular pressure in laser-induced ocular hypertensive cynomolgus monkey at 300 ug administered as single topical dose; format: functional; settings: Macaca fascicularis; method in brief: as §4

Compound: Cc1cc(C2CCN(C(=O)C3CC3)CC2)ccc1OCc1cc(Cl)sc1-c1cccc(-n2ncc(C(=O)O)c2C(F)(F)F)n1
- Emax (Homo sapiens [1]): 99%
- Emax (Homo sapiens [2]): 97%
- EC50 ([3]; CHO-K1, 1 h): 0.15 nM
- EC50 ([4]; Homo sapiens, GTM3, 0.5 h): 520 nM

Compound: Cc1cc(C2CCN(C(=O)C3CC3)CC2)ccc1OCC1=C(c2cccc(-n3ncc(C(=O)O)c3C(F)(F)F)n2)CCCC1
- Emax (Homo sapiens [1]): 101%
- Emax (Homo sapiens [2]): 110%
- EC50 ([3]; CHO-K1, 1 h): 0.35 nM
- EC50 ([4]; Homo sapiens, GTM3, 0.5 h): 85 nM

Compound: CCc1cc(OCC2=C(c3cccc(-n4ncc(C(=O)O)c4C)n3)CCCC2C)ccc1C1CCN(C(=O)C2CC2)CC1 (single isomer, unassigned; (+)) [listing 1 of 2 here]
- EC50 [3]: < 0.5 nM
- EC50 ([4]; Homo sapiens, GTM3, 0.5 h): 9 nM
- Activity (Oryctolagus cuniculus [5]): Non-Toxic
- Activity (Cynomolgus monkey [6]): Non-Toxic

Compound: Cc1cc(C2CCN(C(=O)C3CC3)CC2)ccc1NC1CCc2cccc(-c3cccc(-n4ncc(C(=O)O)c4C)n3)c21 (stereo in doubt; (-)-23)
- EC50 [3]: 17 nM
- EC50 [4]: 490 nM

Compound: O=C(O)CCCCN(CCc1ccccc1OCc1ccc(CCc2ccccc2)cc1)Cc1ccc(C(=O)O)cc1 [CINACIGUAT]
- Emax (Homo sapiens [1]): 93%
- Emax (Homo sapiens [2]): 15%
- EC50 ([3]; CHO-K1, 1 h): 1 nM
- EC50 ([4]; Homo sapiens, GTM3, 0.5 h): 4 nM

Compound: Cc1cc(C2CCN(C(=O)C3CC3)CC2)ccc1NC1CCc2cccc(-c3cccc(-n4ncc(C(=O)O)c4C)n3)c21 (stereo in doubt; (+)-23) [listing 1 of 2 here]
- EC50 [3]: < 0.5 nM
- EC50 [4]: 5 nM
- Activity (Oryctolagus cuniculus [5]): Non-Toxic
- Activity (Cynomolgus monkey [6]): Non-Toxic
- pKa [7]: 4.3

Compound: Cc1cc2c(c(-c3cccc(-n4ncc(C(=O)O)c4C(F)(F)F)n3)c1)C(Nc1ccc(C3CCN(C(=O)C4CC4)CC3)cc1C)CC2 (single isomer, unassigned; (+))
- EC50 [3]: 1 nM
- EC50 ([4]; Homo sapiens, GTM3, 0.5 h): 55 nM
- pKa [7]: 3.1

Compound: CCc1cc(OCC2=C(c3cccc(-n4ncc(C(=O)O)c4C(F)(F)F)n3)CCCC2C)ccc1C1CCN(C(=O)C2CC2)CC1 (single isomer, unassigned; (+))
- EC50 [3]: 1 nM
- EC50 [4]: 6 nM
- Activity (Oryctolagus cuniculus [8]): Toxic
- Activity (Oryctolagus cuniculus [9]): Toxic

Compound: CCc1cc(OCC2=C(c3cccc(-n4ncc(C(=O)O)c4C(F)(F)F)n3)CCCC2C)ccc1C1CCN(C(=O)C2CC2)CC1 (stereo in doubt; (-)-17)
- EC50 [3]: 9 nM
- EC50 [4]: 170 nM

Compound: CCC(=O)N1CCC(c2ccc(OCc3ccsc3-c3cccc(-n4ncc(C(=O)O)c4C(F)(F)F)n3)c(C)c2)CC1
- Emax (Homo sapiens [1]): 100%
- Emax (Homo sapiens [2]): 97%
- EC50 ([3]; CHO-K1, 1 h): 5.5 nM
- EC50 ([4]; Homo sapiens, GTM3, 0.5 h): 370 nM
- Activity (Oryctolagus cuniculus [10]): Toxic
- Activity (Cynomolgus monkey [11]): 10%
- Activity (Oryctolagus cuniculus [12]): Toxic
- Activity (Cynomolgus monkey [13]): Toxic
- Activity (Cynomolgus monkey [14]): Toxic
- Activity (Cynomolgus monkey [15]): 17%

Compound: Cc1cc(C2CCN(C(=O)C3CC3)CC2)ccc1OC1CCc2cccc(-c3cccc(-n4ncc(C(=O)O)c4C(F)(F)F)n3)c21 (single isomer, unassigned; (+)) [listing 1 of 2 here]
- EC50 [3]: 1 nM
- EC50 ([4]; Homo sapiens, GTM3, 0.5 h): 10 nM

Compound: Cc1cc(C2CCN(C(=O)C3CC3)CC2)ccc1NC1CCc2cccc(-c3cccc(-n4ncc(C(=O)O)c4C(F)(F)F)n3)c21 (single isomer, unassigned; (-))
- EC50 [3]: 37 nM
- EC50 [4]: 1200 nM

Compound: Cc1cc(C2CCN(C(=O)C3CC3)CC2)ccc1OCc1c(C)csc1-c1cccc(-n2ncc(C(=O)O)c2C(F)(F)F)n1
- Emax (Homo sapiens [1]): 100%
- Emax (Homo sapiens [2]): 100%
- EC50 ([3]; CHO-K1, 1 h): < 0.5 nM
- EC50 ([4]; Homo sapiens, GTM3, 0.5 h): 40 nM

Compound: Cc1cc(C2CCN(C(=O)C3CC3)CC2)ccc1NC1CCc2cccc(-c3cccc(-n4ncc(C(=O)O)c4C(F)(F)F)n3)c21 (single isomer, unassigned; (+))
- EC50 [3]: < 0.5 nM
- EC50 [4]: 3 nM
- Activity (Oryctolagus cuniculus [8]): Toxic
- Activity (Oryctolagus cuniculus [9]): Toxic

Compound: Cc1cc(C2CCN(C(=O)C3CC3)CC2)ccc1NC1CCc2cccc(-c3cccc(-n4ncc(C(=O)O)c4C)n3)c21 (stereo in doubt; (+)-23) [listing 2 of 2 here]
- Emax (Homo sapiens [1]): 104%
- Emax (Homo sapiens [2]): 106%
- Activity (Cynomolgus monkey [16]): Active

Compound: Cc1cc(C2CCN(C(=O)C3CC3)CC2)ccc1OC1CCc2cccc(-c3cccc(-n4cc(C(=O)O)cn4)n3)c21 (single isomer, unassigned; (+))
- Emax (Homo sapiens [1]): 103%
- Emax (Homo sapiens [2]): 70%
- EC50 ([3]; CHO-K1, 1 h): 2.5 nM
- EC50 ([4]; Homo sapiens, GTM3, 0.5 h): 320 nM

Compound: CCc1csc(-c2cccc(-n3ncc(C(=O)O)c3C(F)(F)F)n2)c1COc1ccc(C2CCN(C(=O)C3CC3)CC2)cc1C
- Emax (Homo sapiens [1]): 105%
- Emax (Homo sapiens [2]): 70%
- EC50 ([3]; CHO-K1, 1 h): 6 nM
- EC50 ([4]; Homo sapiens, GTM3, 0.5 h): 160 nM

Compound: CCc1cc(OCC2=C(c3cccc(-n4ncc(C(=O)O)c4C(F)(F)F)n3)CCCC2(C)C)ccc1C1CCN(C(=O)C2CC2)CC1
- Emax (Homo sapiens [1]): 99%
- Emax (Homo sapiens [2]): 71%
- EC50 ([3]; CHO-K1, 1 h): 1 nM
- EC50 ([4]; Homo sapiens, GTM3, 0.5 h): 140 nM

Compound: CCc1c(C)sc(-c2cccc(-n3ncc(C(=O)O)c3C(F)(F)F)n2)c1COc1ccc(C2CCN(C(=O)C3CC3)CC2)cc1C
- Emax (Homo sapiens [1]): 101%
- Emax (Homo sapiens [2]): 93%
- EC50 ([3]; CHO-K1, 1 h): 1 nM
- Activity (Cynomolgus monkey [17]): Toxic
- Activity (Cynomolgus monkey [18]): Active
- EC50 ([4]; Homo sapiens, GTM3, 0.5 h): 12 nM
- Activity (Oryctolagus cuniculus [5]): Non-Toxic

Compound: Cc1cc(COc2ccc(C3CCN(C(=O)C4CC4)CC3)cc2C)c(-c2cccc(-n3ncc(C(=O)O)c3C(F)(F)F)n2)s1
- Emax (Homo sapiens [1]): 101%
- Emax (Homo sapiens [2]): 100%
- EC50 ([3]; CHO-K1, 1 h): < 0.1 nM
- EC50 ([4]; Homo sapiens, GTM3, 0.5 h): 53 nM

Compound: Cc1cc(C2CCN(C(=O)C3CC3)CC2)ccc1OC1CCc2cccc(-c3cccc(-n4ncc(C(=O)O)c4C(F)(F)F)n3)c21 (single isomer, unassigned; (+)) [listing 2 of 2 here]
- Emax (Homo sapiens [1]): 102%
- Emax (Homo sapiens [2]): 100%

Compound: CCc1cc(COc2ccc(C3CCN(C(=O)C4CC4)CC3)cc2C)c(-c2cccc(-n3ncc(C(=O)O)c3C(F)(F)F)n2)s1
- Emax (Homo sapiens [1]): 103%
- Emax (Homo sapiens [2]): 68%
- EC50 ([3]; CHO-K1, 1 h): 2 nM
- EC50 ([4]; Homo sapiens, GTM3, 0.5 h): 180 nM

Compound: CCc1cc(OCC2=C(c3cccc(-n4ncc(C(=O)O)c4C)n3)CCCC2C)ccc1C1CCN(C(=O)C2CC2)CC1 (single isomer, unassigned; (+)) [listing 2 of 2 here]
- Emax (Homo sapiens [1]): 101%
- Emax (Homo sapiens [2]): 120%
- Activity (Cynomolgus monkey [16]): Active
